Laboratory results from ChEMBL document CHEMBL2396521, “Development and characterization of glutamyl-protected N-hydroxyguanidines as reno-active nitric oxide donor drugs with therapeutic potential in acute renal failure” (J Med Chem, 2013).
Blank lines part the entries; values can stand above or below the compound they belong to. The source made the active and inactive calls. The calls are words filed in the database; no cut-off is given here.

Columns and labels:
Aorta [1] = experiment: Vasodilatory activity in Wistar rat endothelium-intact aorta assessed as reduction of acetylcholine-induced vasoconstriction at 100 uM in presence of L-NAME; format: functional, tissue-based
Outline: (§1)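 Male Wistar rat aortic rings (~3 mm) in a myograph at 37 °C in oxygenated Krebs, stretched to 15 mN, with maximal contraction set by 60 mM KCl and endothelium checked with ACh. Precontracted rings received NHG as a single 100 μM dose or cumulatively at 1−100 μM. Parallel rings were exposed before and during dosing to L-NAME 200 μM, L-Arg 100 μM, Hb 10 μM or ODQ 50 μM.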

Aorta [2] = experiment: Vasodilatory activity in Wistar rat endothelium-intact aorta assessed as reduction of acetylcholine-induced vasoconstriction at 100 uM; format: functional, tissue-based; outline: as §1
Rattus norvegicus [3] = species: Rattus norvegicus; experiment: Induction of NOx production in Wistar rat renal medullar homogenates at 100 uM after 1 hr by Griess test; format: functional, tissue-based; conditions: Renal medulla
Outline: (§2)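 Crude homogenates of liver, renal cortex or renal medulla from freshly killed adult male Wistar rats, prepared in ice-cold HBSS with 1% Triton X. NHG at 100 μM was incubated for 1 h at 37 °C, with or without L-NAME (200 μM), then spun at 1000g and 4 °C. NOx (nitrite + nitrate) was measured by Griess assay. n = 4−5; paired t-tests.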

Rattus norvegicus [4] = species: Rattus norvegicus; experiment: Induction of NOx production in Wistar rat renal cortex homogenates at 100 uM after 1 hr by Griess test; format: functional, tissue-based; outline: as §2
Liver [5] = experiment: Induction of NOx production in Wistar rat liver homogenates at 100 uM after 1 hr by Griess test; format: functional, tissue-based; outline: as §2
[6] = Induction of xanthine/xanthine oxidase-mediated NOx production at 100 uM after 1 hr by Griess test; format: physicochemical
Outline: (§3)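 Cell-free xanthine/xanthine oxidase (100 μM X / 100 mU XO) was made fresh daily in KPE buffer. NHG at 100 μM was incubated for 1 h at 37 °C, with or without allopurinol (100 μM), then centrifuged at 1000g and 4 °C. NOx was measured by Griess assay. n = 4−5; paired t-tests.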

Aorta [7] = experiment: Vasodilatory activity in Wistar rat endothelium-intact aorta assessed as reversibility of reduction of acetylcholine-induced vasoconstriction in presence of ODQ; format: functional; design: concentration or dose not given beside the values
Aorta [8] = experiment: Vasodilatory activity in Wistar rat endothelium-intact aorta assessed as reduction of acetylcholine-induced vasoconstriction; format: functional, tissue-based; outline: as §1
Kidney [9] = experiment: Vasodilatory activity in Wistar rat isolated perfused rat kidney model at 250 uM in presence of gamma-glutamyl transpeptidase; format: functional, tissue-based
Outline: (§4)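 Isolated perfused kidney from a pentobarbital-anaesthetized (i.p.) male Wistar rat, perfused at 10 mL/min with perfusion pressure read via a side-port transducer. After 20 min equilibration, pressure was raised to 120−140 mmHg with phenylephrine (0.3 μM increments). Compound was added cumulatively to the perfusate (1 μM to 1 mM).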

Aorta [10] = experiment: Vasodilatory activity in Wistar rat endothelium-intact aorta assessed as reduction of acetylcholine-induced vasoconstriction at 100 uM in presence of gamma-glutamyl transpeptidase; format: functional
Outline: (§5)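 Aortic ring myograph (rat, 37 °C, Krebs, precontracted). The glutamyl prodrug at 10 mM was preincubated with γ-GT (100 mU/5 mM gly-gly) for 1 h at 37 °C before addition to the bath at 100 μM. Hemoglobin (10 μM), where present, was used as NO scavenger.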

Rattus norvegicus [11] = species: Rattus norvegicus; experiment: Induction of NOx production in Wistar rat renal medullar homogenates at 100 uM after 1 hr by Griess test in presence of L-NAME; format: functional, tissue-based; conditions: Renal medulla; outline: as §2
Rattus norvegicus [12] = species: Rattus norvegicus; experiment: Induction of NOx production in Wistar rat renal cortex homogenates at 100 uM after 1 hr by Griess test in presence of L-NAME; format: functional, tissue-based; outline: as §2
Liver [13] = experiment: Induction of NOx production in Wistar rat liver homogenates at 100 uM after 1 hr by Griess test in presence of L-NAME; format: functional, tissue-based; outline: as §2
[14] = Induction of xanthine/xanthine oxidase-mediated NOx production at 100 uM after 1 hr by Griess test in presence of allopurinol; format: physicochemical; outline: as §3
Aorta [15] = experiment: Vasodilatory activity in Wistar rat endothelium-intact aorta assessed as reduction of acetylcholine-induced vasoconstriction at 100 uM in presence of L-Arg; format: functional, tissue-based; outline: as §1
Aorta [16] = experiment: Vasodilatory activity in Wistar rat endothelium-intact aorta assessed as reduction of acetylcholine-induced vasoconstriction at 100 uM in presence of ODQ; format: functional, tissue-based; outline: as §1
Aorta [17] = experiment: Vasodilatory activity in Wistar rat endothelium-intact aorta assessed as reduction of acetylcholine-induced vasoconstriction at 100 uM in presence of hemoglobin; format: functional, tissue-based; outline: as §1
Rattus norvegicus [18] = species: Rattus norvegicus; experiment: Induction of NOx production in Wistar rat renal medullar homogenates at 100 uM after 1 hr by Griess test in presence of gamma-glutamyl transpeptidase; format: functional, tissue-based; conditions: Renal medulla
Rattus norvegicus [19] = species: Rattus norvegicus; experiment: Induction of NOx production in Wistar rat renal cortex homogenates at 100 uM after 1 hr by Griess test in presence of gamma-glutamyl transpeptidase; format: functional, tissue-based
Liver [20] = experiment: Induction of NOx production in Wistar rat liver homogenates at 100 uM after 1 hr by Griess test in presence of gamma-glutamyl transpeptidase; format: functional, tissue-based
[21] = Induction of xanthine/xanthine oxidase-mediated NOx production at 100 uM after 1 hr by Griess test in presence of gamma-glutamyl transpeptidase; format: physicochemical
Kidney [22] = experiment: Prodrug activation in Wistar rat kidney homogenates assessed as formation of N-(4-Phenylethyl)-N'-hydroxyguanidine Hydrochloride at 1 to 100 uM; format: tissue-based; conditions: tissue homogenate, TDE = time-dependent effect
Outline: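 Prodrug at 1, 10 or 100 μM was incubated with freshly pooled (n = 3) male Wistar rat kidney homogenate. Samples were taken every 15 min over 45 min, and the parent NHG was quantified by positive-ion LC-MS/MS on a C18 column with 0.1% formic acid in 95% water/5% acetonitrile. Total protein was determined by Lowry assay.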

Kidney [23] = experiment: Prodrug activation in Wistar rat kidney homogenates assessed as formation of N-(4-Phenylethyl)-N'-hydroxyguanidine Hydrochloride after 10 to 40 mins; format: tissue-based; conditions: tissue homogenate
Kidney [24] = experiment: Vasodilatory activity in Wistar rat isolated perfused rat kidney model in presence of gamma-glutamyl transpeptidase; format: functional, tissue-based; outline: as §4
Aorta [25] = experiment: Vasodilatory activity in Wistar rat endothelium-intact aorta assessed as reduction of acetylcholine-induced vasoconstriction at 100 uM in presence of gamma-glutamyl transpeptidase and oxyhemoglobin; format: functional, tissue-based; outline: as §5

Activity [6]: Active
Compound: CN(CCCC(=O)O)/C(N)=N/O
Activity (Aorta [1]): inactive
Activity (Aorta [2]): Active
Activity (Rattus norvegicus [3]): 1 µM
Activity (Rattus norvegicus [4]): 1 µM
Activity (Liver [5]): 1 µM

EC50 (Aorta [8]): 3.98 µM
Compound: COc1cccc(CCN/C(N)=N/O)c1.Cl
Activity (Aorta [7]): 9%

Activity (Kidney [9]): inactive
Compound: N[C@@H](CCC(=O)NCCCC(=O)N/C(=N\OC(=O)CCCNC(=O)CC[C@H](N)C(=O)O)NCCc1ccccc1)C(=O)O

EC50 (Aorta [8]): 15.8 µM
Compound: Cl.N/C(=N\O)NCCCc1ccccc1
Activity (Aorta [7]): 68%

EC50 (Aorta [8]): 50.1 µM
Compound: Cl.N/C(=N\O)NCCc1cccc2ccccc12
Activity (Aorta [7]): 1%

EC50 (Aorta [8]): 15.8 µM
Compound: Cl.N/C(=N\O)NCCc1ccc(Br)cc1
Activity (Aorta [7]): 34%

EC50 (Aorta [8]): 100 µM
Compound: Cl.N/C(=N\O)NCCc1ccc(Cl)cc1
Activity (Aorta [7]): 11%

EC50 (Aorta [8]): 50.1 µM
Compound: COc1ccc(CCN/C(N)=N/O)cc1.Cl
Activity (Aorta [7]): 40%

EC50 (Aorta [8]): 63.1 µM
Compound: N/C(=N\O)NCCc1ccc(O)cc1

Compound: CN(CCCC(=O)O)c1noc(CC[C@H](N)C(=O)O)n1
Activity (Aorta [10]): inactive
Activity (Aorta [2]): inactive

pEC50 (Aorta [8]): inactive
Activity [14]: Active
Activity [6]: Not Active
Compound: CN(CCCC(=O)O)C(N)=O
Activity (Rattus norvegicus [11]): Active
Activity (Rattus norvegicus [12]): Active
Activity (Liver [13]): Active
Activity (Rattus norvegicus [3]): 1 µM
Activity (Rattus norvegicus [4]): 1 µM
Activity (Liver [5]): 1 µM

EC50 (Aorta [8]): 31.6 µM
Compound: CCCCN/C(N)=N/O.Cl
Activity (Aorta [7]): 100%

Activity (Rattus norvegicus [18]): inactive
Activity (Rattus norvegicus [19]): inactive
Activity (Liver [20]): inactive
Activity [21]: Not Active
Activity [14]: Not Active
Activity [6]: 5 µM
Compound: N=C(NO)NCCC[C@H](N)C(=O)O
Activity (Aorta [15]): inactive
Activity (Aorta [16]): inactive
Activity (Aorta [17]): inactive
Activity (Aorta [1]): inactive
Activity (Aorta [2]): Active
Activity (Rattus norvegicus [11]): inactive
Activity (Rattus norvegicus [12]): inactive
Activity (Liver [13]): inactive
Activity (Rattus norvegicus [3]): 5 µM
Activity (Rattus norvegicus [4]): 5 µM
Activity (Liver [5]): 5 µM

EC50 (Aorta [8]): 12.6 µM
Compound: Cl.N=C(NO)NCc1ccccc1
Activity (Aorta [7]): 37%

EC50 (Aorta [8]): 631 µM
Compound: Cl.N/C(=N\O)NCCCCc1ccccc1
Activity (Aorta [7]): 28%

Drug metabolism (Kidney [22]): tde
Drug metabolism (Kidney [23]): Dose-dependent effect
EC50 (Kidney [24]): 50 µM
Compound: N/C(=N\OCc1ccc(NC(=O)CC[C@H](N)C(=O)O)cc1)NCCc1ccccc1
Activity (Aorta [7]): Active
Activity (Aorta [10]): Active
Activity (Aorta [2]): Active

EC50 (Aorta [8]): 20 µM
Compound: COc1ccccc1CCN/C(N)=N/O.Cl
Activity (Aorta [7]): 14%

EC50 (Aorta [8]): 63.1 µM
Compound: Cl.N/C(=N\O)NCCc1ccc(F)cc1
Activity (Aorta [7]): 11%

EC50 (Aorta [8]): 25.1 µM
Compound: Cl.N/C(=N\O)NCCc1ccccc1
Activity (Aorta [15]): inactive
Activity (Aorta [16]): inactive
Activity (Aorta [17]): inactive
Activity (Aorta [7]): 75%
Activity (Aorta [1]): inactive

EC50 (Aorta [8]): 12.6 µM
Compound: Cc1ccc(CCN/C(N)=N/O)cc1.Cl
Activity (Aorta [7]): 35%

Compound: CN(CCCC(=O)O)/C(=N\O)NC(=O)CC[C@H](N)C(=O)O
Activity (Aorta [25]): inactive
Activity (Aorta [10]): 18%
Activity (Aorta [2]): inactive
